In data set [1] the test system is Klebsiella pneumoniae. The experiment in a line: Antimicrobial activity against Klebsiella pneumoniae NCIM 2957 at 100 ug/ml after 24 hrs by agar diffusion method. Type of data set: functional. The following applies: for zone of inhibition at 100 µg/mL: NCIM 2957, 24 h, read-out: IZ. The gist of the method: (§1)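 Agar diffusion on Mueller Hinton agar. Plates were seeded with 0.1 mL of bacterial suspension at 10⁵ cfu/mL in 0.85% sterile saline. Duplicate plates were incubated 24 h at 37 °C, and the zone of inhibition was measured in mm.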
In general terms: In agar diffusion tests the substance spreads into inoculated agar from a disc or well.

The subject of data set [2] is Proteus vulgaris. The experiment in a line: Antimicrobial activity against Proteus vulgaris MTCC 1771 at 100 ug/ml after 24 hrs by agar diffusion method. In kind it is functional. The conditions noted are these: MTCC 1771, 24 h, read-out: IZ. The gist of the method:
as §1

A further data set concerns Aspergillus flavus. The experiment in a line: Antimicrobial activity against Aspergillus flavus MTCC 2501 at 250 ug/ml after 48 hrs by agar diffusion method. The conditions noted are these: MTCC 2501, 48 h, read-out: IZ. Type of data set: functional. The essentials: (§2)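 Agar diffusion on Sabouraud's dextrose agar. Plates were spread with 0.1 mL of fungal spore suspension in sterile distilled water, adjusted to 10⁶ cfu/mL. Duplicate plates were incubated 48 h at 28 °C, and the zone of inhibition was measured in mm.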

The test system of data set [3] is Radical scavenging activity. The experiment in a line: Antioxidant activity assessed as DPPH radical scavenging activity. Type of data set: functional. On the set-up: concentration or dose not given beside the values.
The subject of data set [4] is THP-1. As to the kind of experiment: Antiinflammatory activity in human THP1 cells assessed as inhibition of LPS-induced IL6 release at 10 uM after 24 hrs by ELISA. Type of data set: functional. The following applies: THP-1, 24 h. The gist of the method:
(§3)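 PMA-differentiated THP-1 cells in RPMI 1640 with 10% FBS, penicillin and streptomycin. Test compound in 0.5% DMSO added 30 min at 37 °C before E. coli 0127:B8 LPS, then further incubation at 37 °C. Supernatant TNF-α and IL-6 measured by ELISA. Percent inhibition calculated against control.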
(An ELISA detects its analyte on a solid surface through an enzyme-linked reagent.)

The subject of data set [5] is THP-1. The experiment in a line: Cytotoxicity against human THP1 cells assessed as CCK8 […] at 10 uM after 24 hrs […]. In kind it is cell-based. The conditions noted are these: thp-1, 24 h. The essentials: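 Cytotoxicity was read with CCK-8 in the same wells as the cytokine assay. PMA-differentiated THP-1 cells were exposed to compound in 0.5% DMSO for 30 min at 37 °C, then stimulated with LPS and incubated further at 37 °C.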

Data set [6] deals with Staphylococcus aureus. As to the kind of experiment: Antimicrobial activity against Staphylococcus aureus MTCC 96 at 100 ug/ml after 24 hrs by agar diffusion method. Type of data set: functional. The conditions noted are these: MTCC 96, 24 h, read-out: IZ. The essentials:
as §1

A further data set relates to Aspergillus niger. As to the kind of experiment: Antimicrobial activity against Aspergillus niger MTCC 1781 at 250 ug/ml after 48 hrs by agar diffusion method. Type of data set: functional. The following applies: MTCC 1781, 48 h, read-out: IZ. The gist of the method:
as §2

A further data set relates to Bacillus subtilis. The experiment in a line: Antimicrobial activity against Bacillus subtilis MTCC 1789 at 100 ug/ml after 24 hrs by agar diffusion method. Type of data set: functional. The following applies: MTCC 1789, 24 h, read-out: IZ. The essentials:
as §1

The test system of a further data set is Trichoderma viride. As to the kind of experiment: Antimicrobial activity against Trichoderma viride MTCC 167 at 250 ug/ml after 48 hrs by agar diffusion method. In kind it is functional. The conditions noted are these: MTCC 167, 48 h, read-out: IZ. The gist of the method:
as §2

The next data set deals with Escherichia coli. As to the kind of experiment: Antimicrobial activity against Escherichia coli MTCC 1650 at 100 ug/ml after 24 hrs by agar diffusion method. In kind it is functional. The conditions noted are these: MTCC 1650, 24 h, read-out: IZ. The essentials: as §1
In data set [7] the test system is THP-1. As to the kind of experiment: Antiinflammatory activity in human THP1 cells assessed as inhibition of LPS-induced TNFalpha release at 10 uM after 24 hrs by ELISA. In kind it is functional. The conditions noted are these: THP-1, 24 h. The gist of the method: as §3
For data set [8], the system named is Klebsiella pneumoniae. The experiment in a line: Antimicrobial activity against Klebsiella pneumoniae NCIM 2957 at 10 ug/ml after 24 hrs by agar diffusion method. Type of data set: functional. The following applies: NCIM 2957, 24 h, read-out: IZ. The gist of the method:
as §1

Data set [9] has as its system Proteus vulgaris. As to the kind of experiment: Antimicrobial activity against Proteus vulgaris MTCC 1771 at 10 ug/ml after 24 hrs by agar diffusion method. Type of data set: functional. The following applies: MTCC 1771, 24 h, read-out: IZ. The gist of the method: as §1
The subject of data set [10] is Staphylococcus aureus. The experiment in a line: Antimicrobial activity against Staphylococcus aureus MTCC 96 at 10 ug/ml after 24 hrs by agar diffusion method. In kind it is functional. The conditions noted are these: MTCC 96, 24 h, read-out: IZ. The gist of the method: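 Mueller Hinton agar seeded with 0.1 mL of bacterial suspension in sterile 0.85% saline at 10⁵ cfu/mL. Duplicate plates incubated 24 h at 37 ± 0.5 °C. Activity read as zone of inhibition in mm.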

One may read the inhibition as how much of the control response was suppressed.

Active and inactive are the calls of the source. The rule behind the calls is not given here.

Regarding `COc1ccc(-c2nn(-c3ccccc3)cc2/C=C/C(=O)c2ccc(OC)cc2OC)cc1`, the “inhibition zone (IZ)” value in the data set with Klebsiella pneumoniae [1] is “Active”. Besides, the zone of inhibition at 100 µg/mL was 7 mm with Proteus vulgaris [2], 11 mm in the data set with Staphylococcus aureus [6], 10 mm in the data set with Bacillus subtilis and 8 mm in the data set on Escherichia coli. Moreover, the zone of inhibition at 250 µg/mL in the data set with Aspergillus flavus came out at 14 mm; with Aspergillus niger, 15 mm; with Trichoderma viride, 16 mm. Further, the Activity in [3] was determined as 34.6%; with THP-1 [5] it was 0%. The values for the inhibition at 10 µM in the data set on THP-1 [4] and with THP-1 [7] were 38.2% and 0%, respectively.

As to `CN(C)[C@@H]1C(O)=C(C(N)=O)C(=O)[C@@]2(O)C(O)=C3C(=O)c4c(O)cccc4[C@@](C)(O)[C@H]3C[C@@H]12` [TETRACYCLINE], the zone of inhibition at 10 µg/mL was 32 mm in the data set on Klebsiella pneumoniae [8], 20 mm in the data set on Proteus vulgaris [9] and 17 mm with Staphylococcus aureus [10].

In the case of `COc1ccc(C(=O)/C=C/c2cn(-c3ccccc3)nc2-c2ccc(Cl)cc2)c(OC)c1`, the zone of inhibition at 100 µg/mL was 12 mm in the data set on Proteus vulgaris [2], 11 mm in the data set with Staphylococcus aureus [6], 13 mm with Bacillus subtilis and 11 mm in the data set with Escherichia coli. Moreover, the zone of inhibition at 250 µg/mL in the data set with Aspergillus flavus stood at 10 mm; in the data set with Aspergillus niger, 11 mm; in the data set on Trichoderma viride it was 13 mm. Further, the results for the Activity (in data set [3]; with THP-1 [5]) were 18.7% and 11.488%, respectively. Moreover, the inhibition at 10 µM in the data set on THP-1 [4] stood at 2.71%; in the data set on THP-1 [7] it was 1.13%.

Take `COc1ccc(C(=O)/C=C/c2cn(-c3ccccc3)nc2-c2ccc(F)cc2)c(OC)c1`: the zone of inhibition at 100 µg/mL in the data set on Proteus vulgaris [2] came to 10 mm; in the data set with Staphylococcus aureus [6], 15 mm; with Bacillus subtilis, 14 mm; with Escherichia coli it was 12 mm. Further, the figures for the zone of inhibition at 250 µg/mL with Aspergillus flavus, in the data set on Aspergillus niger and in the data set on Trichoderma viride were 12 mm, 13 mm and 14 mm, respectively. In addition, the Activity in [3] was determined as 26.7%; in the data set with THP-1 [5], 0%. For the same molecule, the inhibition at 10 µM with THP-1 [4] and in the data set with THP-1 [7] was 0% each time.

In the case of `COc1ccc(C(=O)/C=C/c2cn(-c3ccccc3)nc2-c2ccccc2)c(OC)c1`, the zone of inhibition at 250 µg/mL in the data set on Aspergillus flavus stood at 15 mm; in the data set with Aspergillus niger, 12 mm; in the data set on Trichoderma viride, 14 mm. In addition, the results for the Activity (in data set [3]; in the data set with THP-1 [5]) were 31.8% and 0%, respectively. Besides, the inhibition at 10 µM was found to be 64.7% in the data set with THP-1 [4] and 0% with THP-1 [7]. Also, the zone of inhibition at 100 µg/mL in the data set on Staphylococcus aureus [6] amounted to 8 mm; with Bacillus subtilis it was 10 mm; in the data set with Escherichia coli, 10 mm.

For `COc1ccc(C(=O)/C=C/c2cn(-c3ccccc3)nc2-c2ccc(C)cc2)c(OC)c1`, the zone of inhibition at 100 µg/mL amounted to 12 mm with Klebsiella pneumoniae [1], 9 mm in the data set with Staphylococcus aureus [6], 8 mm in the data set with Bacillus subtilis and 11 mm in the data set with Escherichia coli. The zone of inhibition at 250 µg/mL in the data set with Aspergillus flavus worked out at 12 mm; in the data set on Aspergillus niger, 14 mm; in the data set on Trichoderma viride, 15 mm. Moreover, the Activity came to 13.5% in data set [3] and 0% in the data set on THP-1 [5]. Besides, the inhibition at 10 µM in the data set on THP-1 [4] and in the data set with THP-1 [7] was 0% each time.

For the molecule `COc1ccc(C(=O)/C=C/c2cn(-c3ccccc3)nc2-c2ccc(Br)cc2)c(OC)c1`, the zone of inhibition at 100 µg/mL in the data set with Klebsiella pneumoniae [1] is 10 mm; in the data set on Staphylococcus aureus [6], 8 mm; in the data set on Bacillus subtilis, 7 mm; in the data set on Escherichia coli, 9 mm. For the same molecule, the zone of inhibition at 250 µg/mL with Aspergillus flavus came to 13 mm; in the data set with Aspergillus niger, 11 mm; in the data set on Trichoderma viride, 13 mm. Further, the results for the Activity (in data set [3]; with THP-1 [5]) were 17.2% and 0%, respectively. In addition, the inhibition at 10 µM in the data set on THP-1 [4] worked out at 11.3%; with THP-1 [7] it was 1.81%.

Source of the values: ChEMBL document CHEMBL1153097, “Synthesis and biological evaluation of a novel series of pyrazole chalcones as anti-inflammatory, antioxidant and antimicrobial agents” (Bioorg Med Chem, 2009).
